Series [1] concerns the target T1, Oxysterols receptor LXR-beta (Homo sapiens, UniProt P55055).
T1 sequence (P55055 whole entry): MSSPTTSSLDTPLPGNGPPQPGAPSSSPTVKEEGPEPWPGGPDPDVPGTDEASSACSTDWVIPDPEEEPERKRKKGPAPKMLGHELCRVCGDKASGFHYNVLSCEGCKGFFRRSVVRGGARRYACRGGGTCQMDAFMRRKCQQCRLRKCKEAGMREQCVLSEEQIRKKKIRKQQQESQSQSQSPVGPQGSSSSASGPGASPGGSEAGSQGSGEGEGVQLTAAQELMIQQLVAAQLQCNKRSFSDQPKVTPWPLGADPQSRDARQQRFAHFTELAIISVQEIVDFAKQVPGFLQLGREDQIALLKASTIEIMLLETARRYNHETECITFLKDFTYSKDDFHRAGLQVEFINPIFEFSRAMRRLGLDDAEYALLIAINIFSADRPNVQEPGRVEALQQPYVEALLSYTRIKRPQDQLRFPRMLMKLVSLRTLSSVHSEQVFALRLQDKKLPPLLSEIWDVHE
Description: Agonist activity at LXRbeta (unknown origin) expressed in African green monkey CV1 cells. Type of series: cell-based.

Series [2] addresses T2, Nuclear receptor ROR-alpha (Homo sapiens) (UniProt P35398).
T2 sequence (whole entry): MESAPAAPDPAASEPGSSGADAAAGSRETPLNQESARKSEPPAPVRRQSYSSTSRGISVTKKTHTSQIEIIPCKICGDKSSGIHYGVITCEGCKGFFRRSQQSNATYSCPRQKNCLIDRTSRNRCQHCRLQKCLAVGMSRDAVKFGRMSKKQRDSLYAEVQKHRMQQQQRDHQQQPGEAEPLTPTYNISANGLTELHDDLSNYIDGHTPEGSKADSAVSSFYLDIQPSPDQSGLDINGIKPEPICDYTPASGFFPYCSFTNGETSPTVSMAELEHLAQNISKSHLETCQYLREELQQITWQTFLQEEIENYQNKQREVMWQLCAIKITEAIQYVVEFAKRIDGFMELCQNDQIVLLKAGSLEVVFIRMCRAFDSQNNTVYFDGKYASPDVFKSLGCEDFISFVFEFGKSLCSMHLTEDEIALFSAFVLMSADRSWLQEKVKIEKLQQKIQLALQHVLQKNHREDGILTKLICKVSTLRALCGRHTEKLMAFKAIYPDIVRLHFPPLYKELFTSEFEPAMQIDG
Description: Inverse agonist activity at GAL4-fused RORalpha LBD (272 to 556 residues) (unknown origin) expressed in human Jurkat cells measured after 18 hrs by native IL17 promoter driven steady-glo luciferase assay. It counts as cell-based.

The target in series [3] is T3, Cytochrome P450 2C8 (Homo sapiens, UniProt P10632).
T3 sequence (P10632 whole entry): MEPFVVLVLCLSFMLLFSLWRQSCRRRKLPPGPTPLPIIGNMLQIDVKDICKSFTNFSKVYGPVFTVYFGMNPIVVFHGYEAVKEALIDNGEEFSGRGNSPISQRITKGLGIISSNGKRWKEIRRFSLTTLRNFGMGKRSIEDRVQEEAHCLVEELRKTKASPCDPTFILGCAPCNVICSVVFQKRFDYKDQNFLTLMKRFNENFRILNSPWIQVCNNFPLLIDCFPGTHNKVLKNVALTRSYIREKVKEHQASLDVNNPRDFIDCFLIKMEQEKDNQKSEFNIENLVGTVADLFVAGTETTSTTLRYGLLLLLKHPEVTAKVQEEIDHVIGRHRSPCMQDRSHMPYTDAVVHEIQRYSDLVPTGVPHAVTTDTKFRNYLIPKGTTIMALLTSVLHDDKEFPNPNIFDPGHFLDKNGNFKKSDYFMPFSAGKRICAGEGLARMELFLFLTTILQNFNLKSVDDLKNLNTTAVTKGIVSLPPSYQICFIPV
Put plainly: Inhibition of CYP2C8 (unknown origin). Type of series: ADME.

For series [4], the system named is Mus musculus. Put plainly: Inhibition of IL2/IL23-induced IL17F production in C57BL/6 mouse at 15 mg/kg, po bid treated 30 mins prior to 24 hrs IL2 challenge followed by IL2/IL23 addition at 0,7 and 23 hrs measured after 7 hrs post last IL2/IL23 challenge relative to control. It counts as functional. Particulars: C57BL/6, po. The method in brief: (§1)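 Naive mice were challenged three times with IL-2 plus IL-23 (first at 0 and 7 h) and dosed orally bid at 5, 15 or 50 mg/kg. Serum cytokines were measured 7 h after the final IL-2/IL-23 administration. An anti-IL-23 antibody served as positive control.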

The target in series [5] is T4, Oxysterols receptor LXR-alpha (Homo sapiens, UniProt Q13133).
T4 sequence (Q13133 whole entry): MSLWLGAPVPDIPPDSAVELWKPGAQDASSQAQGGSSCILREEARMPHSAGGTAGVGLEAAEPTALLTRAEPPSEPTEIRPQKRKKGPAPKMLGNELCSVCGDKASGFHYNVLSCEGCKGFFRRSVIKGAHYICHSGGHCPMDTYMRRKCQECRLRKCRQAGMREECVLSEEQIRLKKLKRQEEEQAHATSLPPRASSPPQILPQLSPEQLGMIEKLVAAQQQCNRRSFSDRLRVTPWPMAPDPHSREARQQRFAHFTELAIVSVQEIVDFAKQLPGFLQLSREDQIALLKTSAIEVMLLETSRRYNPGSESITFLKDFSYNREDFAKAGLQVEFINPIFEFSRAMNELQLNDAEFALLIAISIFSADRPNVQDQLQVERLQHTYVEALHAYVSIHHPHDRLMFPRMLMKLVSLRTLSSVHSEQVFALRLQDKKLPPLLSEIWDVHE
Put plainly: Agonist activity at LXRalpha (unknown origin) expressed in African green monkey CV1 cells. Type of series: cell-based.

In series [6] the target is Cytochrome P450 3A4 (Homo sapiens, UniProt P08684). Description: Inhibition of CYP3A4 (unknown origin). It counts as ADME.
Chain of Cytochrome P450 3A4 (P08684 whole entry): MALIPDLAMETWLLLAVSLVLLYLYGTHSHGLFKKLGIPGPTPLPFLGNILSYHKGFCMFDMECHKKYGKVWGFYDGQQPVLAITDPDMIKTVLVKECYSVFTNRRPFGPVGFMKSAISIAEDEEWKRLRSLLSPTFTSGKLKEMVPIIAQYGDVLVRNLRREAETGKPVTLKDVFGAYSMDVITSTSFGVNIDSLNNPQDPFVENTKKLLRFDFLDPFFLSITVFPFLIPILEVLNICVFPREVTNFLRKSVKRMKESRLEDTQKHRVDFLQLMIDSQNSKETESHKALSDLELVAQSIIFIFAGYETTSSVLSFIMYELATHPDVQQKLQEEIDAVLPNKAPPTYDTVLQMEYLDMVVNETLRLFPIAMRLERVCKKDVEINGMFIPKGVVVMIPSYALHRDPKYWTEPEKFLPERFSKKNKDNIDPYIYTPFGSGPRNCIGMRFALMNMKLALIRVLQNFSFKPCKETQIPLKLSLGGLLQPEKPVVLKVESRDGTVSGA
The test system of series [7] is Mus musculus. Put plainly: Inhibition of IL2/IL23-induced GM-CSF production in po bid dosed C57BL/6 mouse treated 30 mins prior to 24 hrs IL2 challenge followed by IL2/IL23 addition at 0,7 and 23 hrs measured after 7 hrs post last IL2/IL23 challenge. It counts as functional, organism-based. The essentials: as §1
For series [8], the target named is T2, Nuclear receptor ROR-alpha (Homo sapiens). Put plainly: Agonist activity at GAL4-fused RORalpha LBD (272 to 556 residues) (unknown origin) expressed in human Jurkat cells measured after 18 hrs by native IL17 promoter driven steady-glo luciferase assay. Type of series: cell-based.
In series [9] the target is Cytochrome P450 2C19 (Homo sapiens, UniProt P33261). Put plainly: Inhibition of CYP2C19 (unknown origin). Type of series: ADME.
Chain of Cytochrome P450 2C19 (P33261 whole entry): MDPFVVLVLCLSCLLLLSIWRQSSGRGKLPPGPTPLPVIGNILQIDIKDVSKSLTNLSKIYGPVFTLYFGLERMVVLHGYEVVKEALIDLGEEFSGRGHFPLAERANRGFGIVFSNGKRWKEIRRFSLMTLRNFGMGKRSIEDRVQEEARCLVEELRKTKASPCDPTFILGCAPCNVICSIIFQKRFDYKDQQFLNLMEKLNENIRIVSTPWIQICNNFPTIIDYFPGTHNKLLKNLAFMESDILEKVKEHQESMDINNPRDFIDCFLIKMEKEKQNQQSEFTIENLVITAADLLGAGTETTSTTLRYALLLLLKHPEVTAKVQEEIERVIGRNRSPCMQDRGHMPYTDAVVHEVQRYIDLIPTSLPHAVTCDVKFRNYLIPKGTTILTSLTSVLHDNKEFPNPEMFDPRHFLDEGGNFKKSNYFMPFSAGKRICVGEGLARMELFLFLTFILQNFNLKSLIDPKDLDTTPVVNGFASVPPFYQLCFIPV
The test system of series [10] is Mus musculus. Description: Inhibition of IL2/IL23-induced IL17F production in C57BL/6 mouse at 5 mg/kg, po bid treated 30 mins prior to 24 hrs IL2 challenge followed by IL2/IL23 addition at 0,7 and 23 hrs measured after 7 hrs post last IL2/IL23 challenge relative to control. Type of series: functional. Particulars: C57BL/6, po. The method in brief: as §1
Series [11] in a line: Cmax in Balb/c mouse at 10 mg/kg, po. Type of series: ADME, organism-based. On the set-up: dose 10 mg/kg, route oral. Particulars: in vivo. The method in brief: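 Balb/c mice given a single intravenous dose of 2 mg/kg or an oral dose of 10 mg/kg. Plasma exposure was followed to derive Cmax, Tmax, AUC, t1/2, clearance, Vss and oral bioavailability (F).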
Series [12] deals with Mus musculus. Put plainly: Protection against IL23-induced acanthosis C57BL/6 mouse model of psoriasis assessed as reduction in ear swelling at 10 to 50 mg/kg, po bid for 10 days treated 2 hrs prior to IL23 challenge every other day for 10 days measured on day 11. Type of series: functional, organism-based.

The structures appear in SMILES notation. Calls of active or inactive are those of the source. The rule behind the calls is not given here.

For orientation: EC50 means the concentration at which the effect is half-maximal. For orientation: IC50 means the concentration at which inhibition is half-maximal. As a reminder, the inhibition in vivo is the relative decrease from the control value, in per cent. One may read the Cmax as the peak of the concentration-time curve. As for `O=C(O)[C@H]1CC[C@H](C(=O)N2CC[C@](c3ccc(C(F)(C(F)(F)F)C(F)(F)F)cc3)(S(=O)(=O)c3ccc(F)cc3)C2)CC1`, the concentration giving a half-maximal response (EC50) in [1] and in [5] was more than 7.5 µM throughout. Besides, the result in series [2] and in [8] was inactive. The figures for the IC50 in [3], in [6] and in series [9] were 0.68 µM, more than 20 µM and more than 20 µM, respectively. Also, in series [4], the inhibition in vivo at 15 mg/kg stood at 77%. In addition, the inhibition entry in series [7] was “Dose-dependent effect”. For the same compound, in [10], the inhibition in vivo at 5 mg/kg was 47%. The concentration in [11] peaked (Cmax) at 6.6 µM. The result in series [12] was Active.
